From ChEMBL document CHEMBL4354812, “N-Benzyl/Aryl Substituted Tryptanthrin as Dual Inhibitors of Indoleamine 2,3-Dioxygenase and Tryptophan 2,3-Dioxygenase” (J Med Chem, 2019)
Activity calls are given as the source filed them. The rule behind the calls is not given here.

How the values were obtained:
[1] = target: T1, Tryptophan 2,3-dioxygenase (Homo sapiens, UniProt P48775); assay: Inhibition of human TDO transfected in HEK293 cells assessed as reduction in kynurenine production using L-tryptophan as substrate incubated for 12 hrs; assay type: cell-based
How it was run: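 U87 MG cells (hIDO2) or HEK293 cells (hTDO) were transiently transfected at 80% confluence, with empty vector as control. After 18 h, cells were seeded 2.5 × 10⁴/well in medium with 200 μM L-Trp. Compound serial dilutions were added after a further 6 h (IDO2) or 12 h (TDO). Reactions were stopped 24 h (IDO2) or 8 h (TDO) later with TCA, heated 65 °C 15 min, and Kyn read with DMAB at 492 nm. IC50 by nonlinear regression.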
Target sequence in this assay (P48775 whole entry): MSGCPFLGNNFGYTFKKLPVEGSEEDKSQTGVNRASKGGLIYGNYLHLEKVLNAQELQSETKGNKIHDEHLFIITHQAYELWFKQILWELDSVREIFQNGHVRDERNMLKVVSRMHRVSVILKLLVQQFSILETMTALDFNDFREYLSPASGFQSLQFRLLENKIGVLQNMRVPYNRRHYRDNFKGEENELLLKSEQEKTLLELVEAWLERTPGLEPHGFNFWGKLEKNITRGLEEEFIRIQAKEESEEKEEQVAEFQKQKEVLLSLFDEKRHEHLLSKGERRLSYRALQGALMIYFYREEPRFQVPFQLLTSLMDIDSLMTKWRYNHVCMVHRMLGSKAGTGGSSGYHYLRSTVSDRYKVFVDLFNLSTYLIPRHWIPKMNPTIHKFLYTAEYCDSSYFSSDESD

[2] = target: T1, Tryptophan 2,3-dioxygenase; assay: Binding affinity to human TDO assessed as change in spectral signal at 200 uM by CPMG NMR spectrometry analysis
Target sequence in this assay (P48775 whole entry, looked up): as the sequence (P48775 whole entry) above

Homo sapiens = organism: Homo sapiens; assay: Inhibition of IDO1/TDO in IFNgamma-treated human HeLa cells assessed as T cell proliferation at 500 nM measured after 2 days in presence of IL-2, anti-CD3 and IFN-gamma by CFSE dye based flow cytometry analysis (reference value: 11.7 %); parameters: scale not given: the % may be the effect or the level left
How it was run: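 CFSE-labelled human PBMC lymphocytes (1 × 10⁶/well) were cocultured with HeLa cells (2 × 10⁵/well), a 5:1 ratio, in 150 U/mL IL-2, 100 ng/mL anti-CD3 and 60 ng/mL IFN-γ. Compound was tested at 40 nM, 200 nM, 500 nM or 1 μM. Proliferation was read by flow cytometry after 2 days, three independent experiments.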

Mus musculus [3] = assay: (§1) In vivo inhibition of IDO1/2/TDO in C57BL/6 mouse assessed as decrease in LPS-stimulated kynurenine pathway by measuring increase in serum tryptophan level at 60 mg/kg, ig pretreated for 24 hrs with Escherichia coli LPS followed by compound treatment measured at 12 hrs post-treatment by HPLC analysis; assay type: functional, organism-based
How it was run: (§2)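 C57BL/6 mice were given ip saline or E. coli LPS 5 mg/kg. 24 h later they received ig 60 mg/kg compound or 0.5% CMC-Na. Blood was taken at 1, 6, 12, 24 and 30 h after dosing. Serum Trp and Kyn were measured by HPLC and the Kyn/Trp ratio calculated. n = 3–5 mice/group.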

Mus musculus [4] = assay: as §1, with “decrease in ratio of kynurenine to tryptophan level” for “increase”, “serum” for “serum tryptophan level”, “24” for “12”; assay type: functional, organism-based; how it was run: as §2
Mus musculus [5] = assay: In vivo inhibition of IDO1/2/TDO in C57BL/6 mouse assessed as decrease in LPS-stimulated kynurenine pathway by measuring effect on kynurenine level at 60 mg/kg, ig pretreated for 24 hrs with Escherichia coli LPS followed by compound treatment measured at 1 to 30 hrs post-treatment by HPLC analysis; assay type: functional, organism-based; how it was run: as §2
Rattus norvegicus [6] = assay: In vivo inhibition of IDO1/2/TDO in Sprague-Dawley rat assessed as increase in tryptophan level in lung at 30 mg/kg, ig administered as single dose by LC-MS analysis; assay type: functional, organism-based
How it was run: (§3)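 Naive SD rats received a single ig dose of 30 mg/kg in 0.5% CMC-Na, with vehicle as control. Lungs were dissected and Trp and Kyn quantified by LC–MS, with the Kyn/Trp ratio calculated. n = 3–4 rats/group.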

Rattus norvegicus [7] = assay: In vivo inhibition of IDO1/2/TDO in Sprague-Dawley rat assessed as decrease in kynurenine/tryptophan ratio in lung at 30 mg/kg, ig administered as single dose by LC-MS analysis; assay type: functional, organism-based; how it was run: as §3
[8] = system: Lewis lung carcinoma cell line; assay: Antitumor activity against mouse LLC cells implanted in C57BL/6 mouse assessed as reduction in tumor weight at 45 mg/kg, po qd administered for 2 weeks and measured post-treatment; assay type: functional, organism-based
How it was run: (§4)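 Tumor cells (LLC, or H22 ascites cells after two intraperitoneal passages in Kunming mice) injected sc into the right forelimb at 2 × 10⁶ per mouse, in female 6–8-week C57BL/6 or Kunming mice. Oral dosing once daily began at 5 mm tumor diameter and continued 2 weeks. Vehicle was 0.5% CMC-Na. Volume was read by caliper every 2 days as long × short²/2. Tumors were weighed at sacrifice. n = 9–10/group.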

[9] = system: Lewis lung carcinoma cell line; assay: Antitumor activity against mouse LLC cells implanted in C57BL/6 mouse assessed as reduction in tumor volume at 45 mg/kg, po qd administered for 2 weeks and measured at 2 days interval during compound dosing relative to control; assay type: functional; parameters: scale not given: the % may be the effect or the level left; how it was run: as §4
[10] = system: Lewis lung carcinoma cell line; assay: Antitumor activity against mouse LLC cells implanted in C57BL/6 mouse assessed as tumor regression at 45 mg/kg, po qd administered for 2 weeks and measured post-treatment; assay type: functional, organism-based; how it was run: as §4
H22 = assay: Antitumor activity against mouse H22 cells implanted in Kunming mouse assessed as reduction in tumor weight at 45 mg/kg, po qd administered for 2 weeks and measured post-treatment relative to control; assay type: functional; parameters: scale not given: the % may be the effect or the level left; how it was run: as §4
Mus musculus [11] = assay: In vivo blockade of kynurenine pathway in C57BL/6 mouse implanted with mouse LLC cells assessed as increase in tryptophan level in tumor at 45 mg/kg, po qd for 2 weeks by LC-MS analysis; assay type: functional, organism-based
How it was run: (§5)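 LLC tumor-bearing C57BL/6 mice received oral dosing once daily in 0.5% CMC-Na for 2 weeks. Tumors were dissected and Trp and Kyn measured by LC–MS on a C18 column with acetonitrile/0.1% formic acid gradient (5–80%), positive ion mode, m/z 205 (Trp) and 209 (Kyn), metronidazole internal standard. Kyn/Trp ratio calculated. n = 4–6/group.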

Mus musculus [12] = assay: In vivo blockade of kynurenine pathway in C57BL/6 mouse implanted with mouse LLC cells assessed as decrease in kynurenine/tryptophan ratio in tumor at 45 mg/kg, po qd for 2 weeks by LC-MS analysis; assay type: functional, organism-based; how it was run: as §5
Mus musculus [13] = assay: In vivo blockade of kynurenine pathway in Kunming mouse implanted with mouse H22 cells assessed as decrease in kynurenine level in serum at 45 mg/kg, po qd for 2 weeks by HPLC analysis; assay type: functional, organism-based
How it was run: (§6)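 H22 tumor-bearing Kunming mice received oral dosing once daily in 0.5% CMC-Na for 2 weeks. Serum Trp and Kyn were measured by HPLC on a C18 column with 15 mM sodium acetate (pH 3.6) containing 4% acetonitrile, UV detection at 280 and 360 nm. Kyn/Trp ratio calculated. n = 9–10/group.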

Mus musculus [14] = assay: In vivo blockade of kynurenine pathway in Kunming mouse implanted with mouse H22 cells assessed as increase in tryptophan level in serum at 45 mg/kg, po qd for 2 weeks by HPLC analysis; assay type: functional, organism-based; how it was run: as §6
Mus musculus [15] = assay: In vivo blockade of kynurenine pathway in Kunming mouse implanted with mouse H22 cells assessed as decrease in kynurenine/tryptophan ratio in serum at 45 mg/kg, po qd for 2 weeks by HPLC analysis; assay type: functional, organism-based; how it was run: as §6

IC50 [1]: 90 nM | Activity [2]: Active | Activity (Homo sapiens): 51.4%
Compound: CN1CCN(Cc2ccc3nc4n(c(=O)c3c2)-c2ccc(F)cc2C4=O)CC1
inhibition (Mus musculus [3]): Active | inhibition (Mus musculus [4]): Active | inhibition (Mus musculus [5]): inactive | inhibition (Rattus norvegicus [6]): Active | inhibition (Rattus norvegicus [7]): Active | Activity [8]: Active | Activity [9]: 56.2% | Activity [10]: inactive | Activity (H22): 55.4% | Activity (Mus musculus [11]): inactive | Activity (Mus musculus [12]): Active | Activity (Mus musculus [13]): Active | Activity (Mus musculus [14]): Active | Activity (Mus musculus [15]): Active
